Results from ChEMBL document CHEMBL1149392, “PTP-1B inhibitors: cyclopenta[d][1,2]-oxazine derivatives” (Bioorg Med Chem Lett, 2006).
pIC50: −log10 of the molar value. Calls of active or inactive are those of the source. No cut-off for these calls is given here.

Legend:
[1] = target: T1, Tyrosine-protein phosphatase non-receptor type 1 (Homo sapiens) (UniProt P18031); test: Inhibitory activity against recombinant human PTP1B at 10 uM
T1 sequence (whole entry): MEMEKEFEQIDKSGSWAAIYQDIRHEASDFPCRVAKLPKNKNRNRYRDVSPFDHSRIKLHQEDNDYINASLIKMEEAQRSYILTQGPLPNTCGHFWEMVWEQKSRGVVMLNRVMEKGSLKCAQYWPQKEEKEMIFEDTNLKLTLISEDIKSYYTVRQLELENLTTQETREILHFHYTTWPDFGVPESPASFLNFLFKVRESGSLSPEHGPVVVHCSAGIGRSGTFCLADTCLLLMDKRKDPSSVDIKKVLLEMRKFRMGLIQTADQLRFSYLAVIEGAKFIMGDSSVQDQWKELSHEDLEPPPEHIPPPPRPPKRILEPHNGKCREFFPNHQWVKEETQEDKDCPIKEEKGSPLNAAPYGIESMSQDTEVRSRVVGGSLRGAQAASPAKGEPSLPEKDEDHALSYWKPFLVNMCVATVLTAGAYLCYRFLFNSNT

[2] = target: T2, Tyrosine-protein phosphatase non-receptor type 1 (Homo sapiens, UniProt P18031); test: Inhibitory activity against recombinant human PTP1B
T2 sequence (P18031 whole entry): T1 sequence (whole entry)
Procedure, shortened: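 Recombinant human PTP-1B (0.1 μg) incubated with 20 μM fluorescein diphosphate and compound in 30 mM Tris, 75 mM NaCl, 0.67 mM EDTA, 1 mM DTT, pH 8.0, for 1 h at room temperature. Product fluorescein monophosphate read by fluorescence (ex 485 nm, em 538 nm). IC50 reported.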

[3] = target: Tyrosine-protein phosphatase YopH (Yersinia enterocolitica) (UniProt P15273); test: Inhibitory activity against YOP protein tyrosine phosphatase at 10 uM
Procedure, shortened: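 Yop phosphatase tested in the nine-phosphatase selectivity panel with 20 μM fluorescein diphosphate as substrate. Inhibitor tested at a single concentration of 10 μM; the value is % inhibition.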

[4] = target: Dual specificity protein phosphatase 3 (Homo sapiens, UniProt P51452); test: Inhibitory activity against VH1-related phosphatase VHR at 10 uM
Procedure, shortened: (§1)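 Phosphatase selectivity panel using fluorescein diphosphate substrate at 20 μM, the same level as in the PTP-1B assay. Compound tested at a single concentration of 10 μM; percent inhibition of enzyme activity reported.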

[5] = target: Serine/threonine-protein phosphatase PP1-gamma catalytic subunit (Homo sapiens, UniProt P36873); test: Inhibitory activity against Protein phosphatase 1 at 10 uM; procedure, shortened: as §1
[6] = target: T3, Receptor-type tyrosine-protein phosphatase C (Homo sapiens) (UniProt P08575); test: Inhibitory activity against CD45 phosphatase at 10 uM; procedure, shortened: as §1
T3 sequence (whole entry): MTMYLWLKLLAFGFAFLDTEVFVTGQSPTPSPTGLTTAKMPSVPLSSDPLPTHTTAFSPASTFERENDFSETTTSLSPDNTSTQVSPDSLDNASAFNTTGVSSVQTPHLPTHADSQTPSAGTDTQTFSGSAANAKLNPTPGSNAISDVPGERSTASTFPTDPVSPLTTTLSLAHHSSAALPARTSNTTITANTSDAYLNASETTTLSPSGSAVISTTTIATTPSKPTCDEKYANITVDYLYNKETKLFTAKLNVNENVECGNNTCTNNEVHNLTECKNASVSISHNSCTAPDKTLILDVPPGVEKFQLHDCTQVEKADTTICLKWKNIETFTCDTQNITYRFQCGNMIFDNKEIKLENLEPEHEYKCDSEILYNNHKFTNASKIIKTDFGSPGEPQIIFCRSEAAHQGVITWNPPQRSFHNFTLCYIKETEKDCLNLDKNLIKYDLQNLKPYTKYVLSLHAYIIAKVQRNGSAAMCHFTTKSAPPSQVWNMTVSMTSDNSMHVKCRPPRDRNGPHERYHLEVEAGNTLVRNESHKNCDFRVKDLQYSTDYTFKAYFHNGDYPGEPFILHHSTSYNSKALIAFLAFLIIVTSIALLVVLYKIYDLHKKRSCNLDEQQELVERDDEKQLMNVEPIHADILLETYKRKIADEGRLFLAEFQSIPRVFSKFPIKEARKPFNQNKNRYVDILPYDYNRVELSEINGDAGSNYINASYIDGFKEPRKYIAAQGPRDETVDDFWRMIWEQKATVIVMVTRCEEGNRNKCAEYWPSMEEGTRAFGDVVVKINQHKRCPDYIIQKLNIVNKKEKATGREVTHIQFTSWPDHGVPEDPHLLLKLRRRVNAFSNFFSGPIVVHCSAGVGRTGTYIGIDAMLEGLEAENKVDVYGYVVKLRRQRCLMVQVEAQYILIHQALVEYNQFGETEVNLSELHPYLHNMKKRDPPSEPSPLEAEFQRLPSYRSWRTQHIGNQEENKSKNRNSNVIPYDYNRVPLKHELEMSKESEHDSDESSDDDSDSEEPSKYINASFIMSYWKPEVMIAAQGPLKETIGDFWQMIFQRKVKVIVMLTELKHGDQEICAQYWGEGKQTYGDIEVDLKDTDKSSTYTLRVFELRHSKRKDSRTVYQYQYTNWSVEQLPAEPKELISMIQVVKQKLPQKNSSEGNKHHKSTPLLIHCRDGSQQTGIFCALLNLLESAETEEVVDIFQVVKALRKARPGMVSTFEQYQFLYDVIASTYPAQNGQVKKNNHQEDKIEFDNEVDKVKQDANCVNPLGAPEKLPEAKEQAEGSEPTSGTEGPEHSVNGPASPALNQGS

[7] = target: Receptor-type tyrosine-protein phosphatase F (Homo sapiens, UniProt P10586); test: Inhibitory activity against LAR protein tyrosine phosphatase at 10 uM; procedure, shortened: as §1
[8] = target: T4, M-phase inducer phosphatase 1 (Homo sapiens) (UniProt P30304); test: Inhibitory activity against cdc25A phosphatase at 10 uM; procedure, shortened: as §1
T4 sequence (whole entry): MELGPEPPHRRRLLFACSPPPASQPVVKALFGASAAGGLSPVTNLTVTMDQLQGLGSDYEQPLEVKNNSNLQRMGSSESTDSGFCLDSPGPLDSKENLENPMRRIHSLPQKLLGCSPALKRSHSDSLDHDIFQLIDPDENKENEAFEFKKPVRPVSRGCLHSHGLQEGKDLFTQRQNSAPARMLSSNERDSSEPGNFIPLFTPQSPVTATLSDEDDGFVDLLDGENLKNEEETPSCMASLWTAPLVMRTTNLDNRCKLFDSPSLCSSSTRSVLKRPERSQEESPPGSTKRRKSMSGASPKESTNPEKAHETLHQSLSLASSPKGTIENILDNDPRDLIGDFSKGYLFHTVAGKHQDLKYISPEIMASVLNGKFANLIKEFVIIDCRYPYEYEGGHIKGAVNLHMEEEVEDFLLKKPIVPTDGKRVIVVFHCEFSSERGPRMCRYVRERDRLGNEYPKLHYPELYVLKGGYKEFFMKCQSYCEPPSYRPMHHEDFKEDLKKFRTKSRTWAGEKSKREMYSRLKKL

[9] = target: T5, M-phase inducer phosphatase 2 (Homo sapiens) (UniProt P30305); test: Inhibitory activity against cdc25B phosphatase at 10 uM; procedure, shortened: as §1
T5 sequence (whole entry): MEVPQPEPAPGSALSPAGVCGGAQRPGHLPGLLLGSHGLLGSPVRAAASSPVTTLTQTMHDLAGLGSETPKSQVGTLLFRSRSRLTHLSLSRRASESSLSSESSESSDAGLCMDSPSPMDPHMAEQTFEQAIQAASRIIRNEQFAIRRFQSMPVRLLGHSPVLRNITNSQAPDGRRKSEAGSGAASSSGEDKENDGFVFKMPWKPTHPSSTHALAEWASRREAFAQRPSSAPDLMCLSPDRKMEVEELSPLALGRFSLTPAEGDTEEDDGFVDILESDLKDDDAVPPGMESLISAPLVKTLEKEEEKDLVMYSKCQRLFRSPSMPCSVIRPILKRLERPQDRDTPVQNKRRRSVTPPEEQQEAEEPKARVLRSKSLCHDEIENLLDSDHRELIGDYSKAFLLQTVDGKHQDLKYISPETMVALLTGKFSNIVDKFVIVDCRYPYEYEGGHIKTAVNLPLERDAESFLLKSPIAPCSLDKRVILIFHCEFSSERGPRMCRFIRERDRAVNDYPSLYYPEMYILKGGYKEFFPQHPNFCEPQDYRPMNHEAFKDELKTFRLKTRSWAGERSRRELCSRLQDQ

[10] = Inhibitory activity against protein phosphatase type 2A at 10 uM; procedure, shortened: as §1

Chain of Serine/threonine-protein phosphatase PP1-gamma catalytic subunit (P36873 2-323 limits assumed): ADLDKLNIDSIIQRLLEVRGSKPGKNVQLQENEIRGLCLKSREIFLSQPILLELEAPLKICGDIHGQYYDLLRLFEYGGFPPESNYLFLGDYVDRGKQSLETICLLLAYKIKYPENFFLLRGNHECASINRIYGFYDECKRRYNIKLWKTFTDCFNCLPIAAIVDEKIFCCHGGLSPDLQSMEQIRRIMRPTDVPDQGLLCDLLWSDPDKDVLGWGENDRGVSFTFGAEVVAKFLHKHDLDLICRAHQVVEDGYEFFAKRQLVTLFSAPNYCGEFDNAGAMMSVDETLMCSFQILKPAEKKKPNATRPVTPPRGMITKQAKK
Chain of Dual specificity protein phosphatase 3 (P51452 whole entry, looked up): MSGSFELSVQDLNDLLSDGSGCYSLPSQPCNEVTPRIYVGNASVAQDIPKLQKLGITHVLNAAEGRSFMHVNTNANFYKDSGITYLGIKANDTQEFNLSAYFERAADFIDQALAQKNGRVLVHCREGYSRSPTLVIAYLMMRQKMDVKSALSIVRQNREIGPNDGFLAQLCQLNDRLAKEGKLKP
Chain of Tyrosine-protein phosphatase YopH (Yersinia enterocolitica) (P15273 whole entry): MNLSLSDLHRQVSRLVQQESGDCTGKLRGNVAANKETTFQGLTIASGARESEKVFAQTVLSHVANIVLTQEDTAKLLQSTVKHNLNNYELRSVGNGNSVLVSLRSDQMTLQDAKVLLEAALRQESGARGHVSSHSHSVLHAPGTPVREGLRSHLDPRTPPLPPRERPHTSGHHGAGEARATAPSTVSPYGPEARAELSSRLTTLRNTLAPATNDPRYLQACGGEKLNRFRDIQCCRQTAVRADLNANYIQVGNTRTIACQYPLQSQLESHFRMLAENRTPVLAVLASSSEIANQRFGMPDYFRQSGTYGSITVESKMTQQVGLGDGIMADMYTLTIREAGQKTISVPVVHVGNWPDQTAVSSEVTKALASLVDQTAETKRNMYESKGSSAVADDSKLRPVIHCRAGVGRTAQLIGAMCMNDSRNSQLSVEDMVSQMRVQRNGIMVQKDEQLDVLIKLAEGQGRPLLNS
Chain of Receptor-type tyrosine-protein phosphatase F (P10586 whole entry): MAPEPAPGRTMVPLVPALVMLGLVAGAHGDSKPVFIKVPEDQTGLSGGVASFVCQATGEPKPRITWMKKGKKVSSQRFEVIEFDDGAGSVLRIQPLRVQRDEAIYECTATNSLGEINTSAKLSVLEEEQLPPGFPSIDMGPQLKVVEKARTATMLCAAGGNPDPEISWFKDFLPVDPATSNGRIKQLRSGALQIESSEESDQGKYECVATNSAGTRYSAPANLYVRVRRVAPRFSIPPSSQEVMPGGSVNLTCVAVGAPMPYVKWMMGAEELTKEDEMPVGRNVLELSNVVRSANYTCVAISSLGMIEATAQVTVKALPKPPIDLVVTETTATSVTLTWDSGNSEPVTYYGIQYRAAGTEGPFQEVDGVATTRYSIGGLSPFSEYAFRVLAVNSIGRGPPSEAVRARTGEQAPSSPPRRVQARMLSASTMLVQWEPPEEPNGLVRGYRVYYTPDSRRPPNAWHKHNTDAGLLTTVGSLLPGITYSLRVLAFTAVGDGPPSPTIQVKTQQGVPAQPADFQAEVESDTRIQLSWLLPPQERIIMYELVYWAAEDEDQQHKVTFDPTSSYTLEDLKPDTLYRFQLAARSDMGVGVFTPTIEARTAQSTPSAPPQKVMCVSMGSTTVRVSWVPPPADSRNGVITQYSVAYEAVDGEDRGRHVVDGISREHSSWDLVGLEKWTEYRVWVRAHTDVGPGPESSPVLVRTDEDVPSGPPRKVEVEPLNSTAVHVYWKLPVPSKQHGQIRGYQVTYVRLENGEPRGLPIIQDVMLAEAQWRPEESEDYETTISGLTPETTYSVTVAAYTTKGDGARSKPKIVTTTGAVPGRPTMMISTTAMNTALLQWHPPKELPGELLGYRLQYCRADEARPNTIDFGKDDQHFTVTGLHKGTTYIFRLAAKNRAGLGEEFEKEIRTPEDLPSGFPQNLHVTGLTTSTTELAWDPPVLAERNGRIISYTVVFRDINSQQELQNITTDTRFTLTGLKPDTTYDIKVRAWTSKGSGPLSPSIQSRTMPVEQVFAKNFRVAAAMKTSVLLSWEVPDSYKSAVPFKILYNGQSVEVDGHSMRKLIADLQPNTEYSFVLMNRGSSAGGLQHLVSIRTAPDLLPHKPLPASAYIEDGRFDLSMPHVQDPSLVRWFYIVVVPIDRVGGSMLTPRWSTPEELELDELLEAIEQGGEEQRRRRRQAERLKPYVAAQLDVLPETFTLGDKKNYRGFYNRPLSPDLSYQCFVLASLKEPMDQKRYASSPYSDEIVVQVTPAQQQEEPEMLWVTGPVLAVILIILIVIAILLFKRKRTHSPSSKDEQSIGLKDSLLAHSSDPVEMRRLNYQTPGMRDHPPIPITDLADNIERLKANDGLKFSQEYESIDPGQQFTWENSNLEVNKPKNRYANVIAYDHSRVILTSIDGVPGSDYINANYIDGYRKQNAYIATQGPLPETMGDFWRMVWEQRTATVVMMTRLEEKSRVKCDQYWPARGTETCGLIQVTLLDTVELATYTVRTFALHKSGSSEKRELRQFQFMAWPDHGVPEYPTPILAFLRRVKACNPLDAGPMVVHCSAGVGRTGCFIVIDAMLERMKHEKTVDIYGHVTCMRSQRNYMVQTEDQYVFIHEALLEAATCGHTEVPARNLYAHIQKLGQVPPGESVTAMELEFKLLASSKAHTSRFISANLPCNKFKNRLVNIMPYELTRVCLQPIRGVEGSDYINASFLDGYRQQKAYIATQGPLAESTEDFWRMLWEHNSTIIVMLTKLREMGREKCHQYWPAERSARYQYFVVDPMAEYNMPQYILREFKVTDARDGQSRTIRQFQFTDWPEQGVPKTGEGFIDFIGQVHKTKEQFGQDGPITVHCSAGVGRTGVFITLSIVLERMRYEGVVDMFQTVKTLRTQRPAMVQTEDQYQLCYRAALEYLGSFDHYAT

Row | Structure (SMILES) | inhibition [1] | other results
1 | COc1ccc(-c2nocc3cccc2-3)cc1 | 3% | –
2 | COc1ccc(C(=O)c2ccc3c(-c4ccc(OC(C(=O)O)C(=O)O)cc4)nocc2-3)cc1 | 3.3% | –
3 | COc1ccc(C(=O)c2ccc3c(-c4ccc(OCC(=O)NCCO)cc4)nocc2-3)cc1 | inactive | –
4 | O=C(O)COc1ccc(-c2nocc3c(C(=O)c4ccc(Cl)cc4)ccc2-3)cc1 | 14.3% | –
5 | O=C(c1ccc2c(-c3ccc(OC(C(=O)O)C(=O)O)cc3)nocc1-2)C1CCCC1 | 76.7% | pIC50 [2]: 5.09
6 | COc1ccc(C(=O)c2ccc3c(-c4ccc(O[C@@H](Cc5ccccc5)C(=O)O)cc4)nocc2-3)cc1 | 80.1% | inhibition [3]: 96.8%; inhibition [4]: -6.83%; inhibition [5]: 63.5%; inhibition [6]: 95.7%; inhibition [7]: 17.3%; inhibition [8]: 10.3%; inhibition [9]: 89.7%; pIC50 [2]: 5.11
7 | O=C(O)COc1ccc(-c2nocc3c(C(=O)c4cccc(C(F)(F)F)c4)ccc2-3)cc1 | 68.9% | pIC50 [2]: 5.12
8 | COc1ccc(-c2nocc3c(C(=O)c4ccc(Cl)cc4Cl)ccc2-3)cc1 | 101% | pIC50 [2]: 5.47
9 | O=C(O)COc1ccc(-c2nocc3c(C(=O)C4CCCC4)ccc2-3)cc1 | 15.7% | –
10 | COc1ccc(C(=O)c2ccc3c(-c4cc(Br)c(OCC(=O)O)c(Br)c4)nocc2-3)cc1 | 101% | inhibition [3]: 101%; inhibition [4]: 53.4%; inhibition [5]: 106%; inhibition [6]: 100%; inhibition [7]: 57.7%; inhibition [8]: 40.5%; inhibition [9]: 100%; inhibition [10]: 41.8%; pIC50 [2]: 5.79
11 | O=C(c1ccc2c(-c3ccc(OC(CCO)C(=O)O)cc3)nocc1-2)C1CCCC1 (configuration not stated) | inactive | –
12 | O=C(O)COc1ccc(-c2nocc3c(C(=O)c4ccc(Cl)cc4Cl)ccc2-3)cc1 | 38% | –
13 | CCOC(=O)COc1ccc(-c2nocc3cccc2-3)cc1 | 2.1% | –
14 | COc1ccc(C(=O)c2ccc3c(-c4ccc(OCC(=O)NCN5CCOCC5)cc4)nocc2-3)cc1 | inactive | –
15 | O=C(O)COc1ccc(-c2nocc3c(C(=O)c4ccccc4F)ccc2-3)cc1 | 11.9% | –
16 | O=C(O)COc1ccc(-c2nocc3cccc2-3)cc1 | 27.4% | –
17 | COCCNCc1ccc(C(=O)c2ccc3c(-c4ccc(OCC(=O)O)cc4)nocc2-3)cc1 | 10.2% | –

Row | Structure (SMILES) | inhibition [1] | other results
18 | COc1ccc(O)c(CC(=O)c2ccc3c(-c4ccc(OCC(=O)O)cc4)nocc2-3)c1 | 48.7% | –
19 | COc1ccccc1C(=O)c1ccc2c(-c3ccc(OCC(=O)O)cc3)nocc1-2 | 3.8% | –
20 | CC(=O)c1ccc2c(-c3ccc(OCC(=O)O)cc3)nocc1-2 | inactive | –
21 | COc1ccc(C(=O)c2ccc3c(-c4ccc(OCC(=O)N5CCN(Cc6ccccc6)CC5)cc4)nocc2-3)cc1 | 68.8% | pIC50 [2]: 5.26
22 | O=C(O)COc1ccc(-c2nocc3c(C(=O)CCC4CCCC4)ccc2-3)cc1 | 42.4% | –
23 | Oc1ccc(-c2nocc3cccc2-3)cc1 | 18.5% | –
24 | COc1ccc(C(=O)c2ccc3c(-c4ccc(OCC(=O)O)cc4)noc(C)c2-3)cc1 | inactive | –
25 | Cc1onc(-c2ccc(OCC(=O)O)cc2)c2cccc1-2 | inactive | –
26 | COc1ccc(C(=O)c2ccc3c(-c4ccc(OC)cc4)nocc2-3)cc1 | 32% | –
27 | N#Cc1cccc(C(=O)c2ccc3c(-c4ccc(OCC(=O)O)cc4)nocc2-3)c1 | inactive | –
28 | COc1ccc(CC(=O)c2ccc3c(-c4ccc(OCC(=O)O)cc4)nocc2-3)cc1 | 85.5% | pIC50 [2]: 5.25
29 | COc1cccc(C(=O)c2ccc3c(-c4ccc(OCC(=O)O)cc4)nocc2-3)c1 | 87.4% | pIC50 [2]: 5.71
30 | O=C(O)COc1ccc(-c2noc(-c3ccccc3)c3cccc2-3)cc1 | 1.1% | –
31 | CCCCCCCCCCCCCCC(=O)c1ccc2c(-c3ccc(OCC(=O)O)cc3)nocc1-2 | 101% | pIC50 [2]: 6.57
32 | CCOC(=O)/C=C/c1ccc2c(-c3ccc(OCC(=O)O)cc3)nocc1-2 | inactive | –
33 | O=C(O)COc1ccc(-c2nocc3c(C(=O)c4ccco4)ccc2-3)cc1 | inactive | –
